In data set [1] the test system is MDA-MB-231. The data set can be described thus: Induction of apoptosis in human MDA-MB-231 cells assessed as viable cells at 320 nM incubated for 12 hrs by annexin V-FITC/PI based flow cytometric analysis (reference value: 98.1%). To be noted: read-out: Activity. It counts as functional. Summed up: (§1)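 Cells exposed to compound or 0.1% DMSO for 12 h at 37°C, then resuspended in PBS at 1×10^5 cells/mL. Stained with annexin V-FITC and PI for 20 min at room temperature in the dark, then analysed by flow cytometry. Quadrant percentages reported: lower right early apoptotic, upper right late apoptotic. n = 4, mean ± SD.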
On the technique in general: A flow cytometer gives signals particle by particle.

The test system of data set [2] is MDA-MB-231. Description: Induction of apoptosis in human MDA-MB-231 cells assessed as early apoptotic cells at 320 nM incubated for 12 hrs by annexin V-FITC/PI based flow cytometric analysis (reference value: 1.2%). It counts as functional. Put shortly:
as §1

Data set [3] deals with MDA-MB-231. Description: Induction of apoptosis in human MDA-MB-231 cells assessed as necrotic cells at 320 nM incubated for 12 hrs by annexin V-FITC/PI based flow cytometric analysis (reference value: 0.1%). It counts as functional. Summed up: as §1
Data set [4] has as its system MDA-MB-231. The data set can be described thus: Induction of apoptosis in human MDA-MB-231 cells assessed as viable cells at 640 nM incubated for 12 hrs by annexin V-FITC/PI based flow cytometric analysis (reference value: 98.1%). The settings on record: read-out: Activity. The class given is functional. Put shortly: as §1
Data set [5] relates to MDA-MB-231. The data set can be described thus: Induction of apoptosis in human MDA-MB-231 cells assessed as early apoptotic cells at 640 nM incubated for 12 hrs by annexin V-FITC/PI based flow cytometric analysis (reference value: 1.2%). It counts as functional. Summed up:
as §1

Data set [6] concerns MDA-MB-231. Description: Induction of apoptosis in human MDA-MB-231 cells assessed as increase in cleaved caspase-9 expression after 12 hrs by Western blotting analysis. It counts as functional, cell-based. The settings on record: dose 160-640 nM. Put shortly: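 MDA-MB-231 cells exposed to graded concentrations or 0.1% DMSO; the methods state 24 h, the legend 12 h. Lysed in RIPA, 80 µg protein per lane on SDS-PAGE and transferred to PVDF. Probed overnight at 4°C for caspase-3, cleaved caspase-3, caspase-9 and cleaved caspase-9, with GAPDH as loading control. HRP secondaries, ECL detection, densitometry. n = 4.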
(A western blot detects proteins with antibodies after separation by electrophoresis.)

Data set [7] deals with MDA-MB-231. The data set can be described thus: Antitumor activity against human MDA-MB-231 cells xenografted in BALB/c nude mouse assessed as tumor growth inhibition at 25 to 50 mg/kg, ip administered every 3 days for 4 weeks. It counts as functional, organism-based. To be noted: dose 25-50 mg/kg. Put shortly: (§2)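 Nude mice given 3×10^6 MDA-MB-231 cells in 200 µL PBS, injected subcutaneously into the right flank. Once tumors reached about 100 mm³, mice were randomized into four groups. Dosing was 25 or 50 mg/kg i.p. every three days for four weeks. Tumor volume, tumor weight and body weight were followed. n = 6, mean ± SD.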

Data set [8] has as its system MDA-MB-231. The data set can be described thus: Antitumor activity against human MDA-MB-231 cells xenografted in BALB/c nude mouse assessed as reduction in tumor weight at 25 to 50 mg/kg, ip administered every 3 days for 4 weeks. The class given is functional, organism-based. The settings on record: dose 25-50 mg/kg. Put shortly:
as §2
Background: In xenograft studies the graft and the host belong to different species.

Data set [9] is described as follows: Toxicity in BALB/c nude mouse xenografted with human MDA-MB-231 cells assessed as effect on body weight at 25 to 50 mg/kg, ip administered every 3 days for 4 weeks. The class given is organism-based. To be noted: in vivo, 672 h, dose 25-50 mg/kg. Summed up: as §2
A short description of data set [10]: Toxicity in BALB/c nude mouse xenografted with human MDA-MB-231 cells assessed as heart tissue damage at 25 to 50 mg/kg, ip administered every 3 days for 4 weeks. It counts as organism-based. To be noted: in vivo, 672 h, dose 25-50 mg/kg. Summed up: (§3)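 Xenograft-bearing nude mice (MDA-MB-231, s.c. right flank, treated from about 100 mm³) received 25 or 50 mg/kg i.p. every three days for four weeks. At the end mice were euthanized, and visceral organs were fixed in 4% paraformaldehyde for histopathology.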

The nature of data set [11]: Toxicity in BALB/c nude mouse xenografted with human MDA-MB-231 cells assessed as liver tissue damage at 25 to 50 mg/kg, ip administered every 3 days for 4 weeks. The class given is organism-based. To be noted: in vivo, 672 h, dose 25-50 mg/kg. Put shortly:
as §3

Data set [12] is described as follows: Toxicity in BALB/c nude mouse xenografted with human MDA-MB-231 cells assessed as spleen tissue damage at 25 to 50 mg/kg, ip administered every 3 days for 4 weeks. The settings on record: in vivo, 672 h, dose 25-50 mg/kg. It counts as organism-based. Summed up: as §3
Data set [13] in a line: Toxicity in BALB/c nude mouse xenografted with human MDA-MB-231 cells assessed as lung tissue damage at 25 to 50 mg/kg, ip administered every 3 days for 4 weeks. It counts as organism-based. To be noted: in vivo, 672 h, dose 25-50 mg/kg. Summed up:
as §3

A short description of data set [14]: Toxicity in BALB/c nude mouse xenografted with human MDA-MB-231 cells assessed as kidney tissue damage at 25 to 50 mg/kg, ip administered every 3 days for 4 weeks. The class given is organism-based. The settings on record: in vivo, 672 h, dose 25-50 mg/kg. Summed up: as §3

The source made the active and inactive calls. The calls are words filed in the database; no cut-off is given here.

In the case of `CC(=O)O[C@H]1C=C([C@H](C)[C@H]2CC(C)=C(C)C(=O)O2)[C@@]2(C)CC[C@H]3[C@@H](C[C@H]4O[C@]45[C@@H](OC(=O)CCCC(=O)Nc4ccc(N6CCOCC6)c(F)c4)C=CC(=O)[C@]35C)[C@@]12O`, the viability at 0.32 µM with MDA-MB-231 [1] worked out at 80.3%. The Activity was 16.7% in the data set with MDA-MB-231 [2]; 0.1% in the data set on MDA-MB-231 [3]; 28.5% with MDA-MB-231 [5]; “Dose-Dependent Effect” in the data set on MDA-MB-231 [6]; “Non-Toxic” in [9]; “Non-Toxic” in data set [10]. The Activity result in data set [11], in [12], in data set [13] and in [14] was “Non-Toxic” throughout. Also, the viability at 0.64 µM in the data set with MDA-MB-231 [4] amounted to 59.7%. The outcome in the data set on MDA-MB-231 [7] and in the data set on MDA-MB-231 [8] was Active.
